Compound activity: PubChem BioAssay, several laboratories
Sampled rows, rich in hits. Any-hit rate of the full collection: about 2.2%.
UBC13 polyUb = inhibitors of human UBC13 polyubiquitin chain formation; TR-FRET; inhibition, % at 20 µM; 330,000 compounds, 0.47% hits; AID 485273; in the data active means inhibition above about 45%, passing the limit was not always enough
GSTO1 counter = blocks human GSTO1 in RBBP9 counter-screen | P78417 | recombinant GSTO1, activity-based probe fluorescence polarization | inhibition, % at 5.96 µM | 300,000 compounds, 1.1% hits;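 active means inhibition above the campaign mean inhibition plus 3 SD, cut at about 35% in these data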;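 further: 0% = GSTO1-1 with DMSO and 100% = wells lacking GSTO1-1 enzyme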
UBC9 SUMO inh = blocks human SUMOylation mediated by UBC9. P63279. HTRF SUMOylation assay, SAE1/SAE2 + UBC9, in vitro. inhibition, % at 35 µM. 290,000 compounds, 0.36% hits. AID 2006; in the data active means inhibition above about 50%, passing the limit was not always enough
Apaf1 inhib = inhibitors of human Apaf-1 apoptosome. O14727. reconstituted apoptosome caspase-3 activity, DEVD-Rh110 fluorescence. inhibition, % at 20 µM. 330,000 compounds, 0.71% hits; active means inhibition of at least 40% at 20 µM;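 further: plate controls were DMSO wells for no effect and DEVD-CHO caspase inhibitor wells for full effect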
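Material: reconstituted apoptosome with Apaf-1, cytochrome c, caspase-9, procaspase-3, dATP / Buffer or medium: pH 7.5 Hepes buffer with CHAPS, BSA, DTT / Also added: cytochrome c with DEVD-Rh110 / Schedule: compound with Apaf-1, dATP, procaspase-3 30 min, then 50 min reaction, room temperature / Technique: rhodamine 110 fluorescence at Ex 480/Em 540 nm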
Rin1-Abl PPI inh = inhibitors of human Rin1-Abl protein interaction; P00519+Q13671; TR-FRET Rin1/Abl binding, biochemical; inhibition, % at 7.35 µM; 360,000 compounds, 0.4% hits; AID 588664; in the data active means inhibition above about 5%, passing the limit was not always enough
PAD4 inh = blocks human protein arginine deiminase 4; recombinant PAD4, RCA probe fluorescence polarization; inhibition, % at 6.36 µM; 330,000 compounds, 0.41% hits;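 active means percent inhibition above a cutoff equal to the mean of all tested compounds plus 3 SD, cut at about 15% in these data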;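 further: 0% = PAD4 with RCA probe and DMSO and 100% = probe without PAD4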
Casp3 counter = caspase-3 inhibition (UBC13 counter-screen); AID 488856; inhibition, % at 20 µM; 1,400 compounds, 4% hits; shares compounds with UBC13 polyUb; Recombinant caspase-3, Caspase-Glo 3/7 luminescence, 60 min;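 active means mean inhibition across replicates above about 26%, limit read from the data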;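 further: plate controls were DMSO with caspase-3 for no effect and DMSO wells lacking enzyme for full effect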
UBC13 conf = human UBC13 polyubiquitin inhibition, confirmed; shares compounds with UBC13 polyUb; UBC13 polyubiquitination, TR-FRET, biochemical; inhibition, % at 10 µM; 1,400 compounds, 68% hits; AID 488859; in the data active means inhibition above about 45%
Apaf-1 inh conf = Apaf-1 inhibition, single-dose confirmed | shares compounds with Apaf1 inhib | reconstituted apoptosome, caspase-3 DEVD-Rh110 fluorescence | inhibition, % at 20 µM | 1,800 compounds, 25% hits;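 active means mean inhibition of at least 40% at 20 µM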;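 further: plate controls were DMSO wells for no effect and DEVD-CHO caspase inhibitor control wells for full effect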
Rh110 interf inh = counter-screen for Apaf-1 inhibitors: fluorescence interference; shares compounds with Apaf1 inhib; Rh110 fluorescence interference, quenched caspase reaction; activation (fluorescence interference), % at 20 µM; 1,800 tested, under 10 active;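 active means signal rise of 40% or more at 20 µM, treated as a fluorescence artifact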
Fluor interf inh = Apaf-1 inhibitor counter-screen fluorescence artifact. shares compounds with Apaf1 inhib. fluorescence interference counterscreen, Apaf-1 assay format. IC50, µM. 460 tested, under 10 active; call rule not given here
Starred values were filed as active, the others as inactive; ? = inconclusive; · = no result given.

SMILES	UBC13 polyUb	GSTO1 counter	UBC9 SUMO inh	Apaf1 inhib	Rin1-Abl PPI inh	PAD4 inh	Casp3 counter	UBC13 conf	Apaf-1 inh conf	Rh110 interf inh	others
Oc1ccc(C[C@@H]2CNCCN2CCc2cccc3ccccc23)cc1	29	5	·	8	-1	-1	·	·	·	·
NC1=NC[C@H](Cc2ccc(O)cc2)N1CCC12CC3CC(CC(C3)C1)C2	78*	2	6	49*	4	4	2	58*	12	5
COc1ccc(C(=O)N=c2sc3c(C)ccc(OC)c3n2C)cc1OC	31	-7	19	-11	1	-3	·	·	·	·
CN(C(=O)c1cccc(NC(=O)Cc2cccc(NC(=O)C3CCN(C(=O)c4ccccc4)CC3)c2)c1)C1CCCC1	·	·	·	·	-1	·	·	·	·	·
CCCNC(=O)c1cc2c3ccccc3n(C)c2s1	-15	-6	28	22	3	-7	·	·	·	·
CCc1nc2c(OCc3ccc(Cl)cc3Cl)cccn2c1N(C)C(=O)c1ccccc1F	·	·	·	·	-4	·	·	·	·	·
CSCCC(NC(=O)COc1ccccc1)C(=O)N1CCC(C(N)=O)CC1 (configuration not stated)	68*	·	·	64*	5	-3	2	86*	33	5
CCOc1ccccc1CNCCNCC(C)O (configuration not stated)	2	7	21	-6	1	-1	·	·	·	·
CNS(=O)(=O)c1ccc2c(c1)C(=O)c1cc(S(=O)(=O)NC)ccc1CC2	7	·	·	-1	4	-2	·	·	·	·
O=C1c2cccc(O)c2C(=O)c2c(O)cccc21	-60	20	10	1	·	-4	·	·	·	·
COc1ccc(CC(=O)N(C)CC(=O)Nc2ccccc2Cl)cc1S(=O)(=O)N1CCOCC1	52*	·	·	59*	-1	-4	3	41	33	-4
CC(C)[C@@H]1CN=C(N)N1C[C@@H]1CCCN1C[C@H](C)N1C[C@@H](Cc2ccccc2)N(CCc2ccc(Cl)c(Cl)c2)C1=N	70*	·	·	54*	-2	-2	-2	46*	13	-1
CCC(C)(C)c1ccc(OCCCC[n+]2cccc(C)c2C)c(C(C)(C)CC)c1	82*	-4	20	69*	-1	2	-3	100*	54*	19	Fluor interf inh=>100
C#CCOCCOCCOCCNc1nc(N2CCN(C(=O)CCCCCCCCCCNC(=O)[C@@H](CCSC)n3cc(CCO)nn3)CC2)nc(N2CCN(C(=O)CCCCCCCCCCNC(=O)[C@H](CO)n3cc(CCCCCN)nn3)CC2)n1	118*	-4	·	71*	10	-6	-3	123*	40*	2	Fluor interf inh=>100
CNC(=O)c1ccsc1NC(=O)CS(=O)(=O)c1ccc(F)cc1	·	·	·	·	0	·	·	·	·	·
CC(C)[C@H](CN1CCC[C@H]1CN1C(N)=NC[C@@H]1Cc1ccccc1)N1C[C@@H](Cc2ccccc2)N(CCc2ccc(Cl)c(Cl)c2)C1=N	75*	·	·	82*	-2	-4	3	76*	40	8
NC(=O)c1nsc(C(=O)N(c2cccc(F)c2)C(C(=O)NCC2CCCO2)c2ccc3ncccc3c2)c1N (configuration not stated)	33	4	11	2	-4	3	·	·	·	·
CC(=O)c1cccc(-c2ccnc3c2CC(C(=O)NCc2ccccc2)O3)c1 (configuration not stated)	·	·	·	·	-2	·	·	·	·	·
C#CCOCCOCCOCCNc1nc(N2CCN(C(=O)CCCCCCCCCCNC(=O)[C@H](CCCCN)n3cc(CCO)nn3)CC2)nc(N2CCN(C(=O)CCCCCCCCCCNC(=O)[C@H](CCCCN)n3cc(CCCC(=O)O)nn3)CC2)n1	117*	4	·	59*	8	1	2	111*	34	9
COC(=O)C1=C(C)N(Cc2ccccc2)C(=NCCc2c[nH]c3ccccc23)N[C@H]1c1cccc(F)c1	62*	·	·	60*	-3	2	1	64*	21	7
CCCCNC(=O)CNC(=O)c1nn(-c2ccc(OC)cc2OC)c(=O)c2ccccc12	-2	-5	-10	23	8	4	·	·	·	·
N/C(CSc1ccc(Cl)cc1)=N\S(=O)(=O)c1ccc(Cl)cc1	4	14	-8	16	1	0	·	·	·	·
CC(C)(C)c1ccc(C(O)CCCN2CCC(C(O)(c3ccccc3)c3ccccc3)CC2)cc1 (configuration not stated)	67*	3	-35	53*	-4	-3	-4	56*	16	3
C[C@H](CO)N1C[C@H](C)[C@@H](CN(C)C)Oc2c(NS(=O)(=O)c3ccccc3)cccc2C1=O	4	·	·	-5	1	0	·	·	·	·
COc1cc(CCN(C(C)=O)C2C(=O)Nc3ccccc3N=C2c2ccc3c(c2)OCO3)cc(OC)c1 (configuration not stated)	·	·	·	·	2	·	·	·	·	·
CCCCCCCCCCCCCCCC[n+]1ccc(C(N)=O)cc1	89*	9	14	73*	-2	0	-3	99*	53*	8	Fluor interf inh=>100
COc1ccc(-c2sc3ccccc3c2-c2ccc(OCCN3CCCCC3)cc2)cc1	72*	·	·	55*	0	-3	-3	?	16	5
CCN1CCN(Cc2ccc(NC(=O)c3ccc(C)c(NC(=O)c4cc(-c5ccc(Br)cc5)n[nH]4)c3)cc2C(F)(F)F)CC1	72*	-8	1	45*	4	1	2	65*	22	-2
